Measured values reported in ChEMBL document CHEMBL1124493, “Synthesis and tumor uptake of 5-82Br- and 5-131I-labeled 5-halo-1-(2-fluoro-2-deoxy-beta-D-ribofuranosyl)uracils” (J Med Chem, 1989).

Legend:
Mus musculus [1] = assay: Biodistribution of intravenously injected [131I]-labeled compound in heart of BDF1 female mice bearing subcutaneous Lewis lung carcinoma after 0.50 hours; format: ADME, organism-based; settings: in vivo, iv, 0.5 h
Summary of the method: (§1)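 Female BDF1 mice bearing subcutaneous Lewis lung carcinoma received a single intravenous dose of 0.5-1.8 μg of the 131I-labeled nucleoside (55-110 kBq). They were sacrificed at set times, and tissues were weighed wet and γ-counted. Activity is expressed as percent of injected dose per gram of wet tissue, given as mean ± standard deviation for six animals.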

Mus musculus [2] = organism: Mus musculus; assay: Other urinary compounds observed in BDF1 female mice bearing lewis lung tumor after 24 hr of injected [131I]-compound; format: functional, tissue-based; settings: Urine
Mus musculus [3] = organism: Mus musculus; assay: Other urinary compounds observed in BDF1 female mice bearing lewis lung tumor after 0-0.5 hr of injected [131I]-compound; format: functional, tissue-based; settings: Urine
Mus musculus [4] = assay: Biodistribution of intravenously injected [131I]-labeled compound in spleen of BDF1 female mice bearing subcutaneous Lewis lung carcinoma after 4 hours; format: ADME, organism-based; settings: in vivo, iv
Summary of the method: (§2)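 Female BDF1 mice with subcutaneous Lewis lung carcinoma given i.v. 0.5-1.8 μg of 131I-labeled nucleoside (55-110 kBq). Killed at set times. Tissues weighed wet and γ-counted. Radioactivity expressed as percent injected dose per gram wet tissue, mean ± SD of six animals.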

Mus musculus [5] = assay: Biodistribution of intravenously injected [131I]-labeled compound in lung of BDF1 female mice bearing subcutaneous Lewis lung carcinoma after 1 hours; format: ADME, organism-based; settings: in vivo, iv; summary of the method: as §1
Mus musculus [6] = assay: Biodistribution of intravenously injected [131I]-labeled compound in kidney of BDF1 female mice bearing subcutaneous Lewis lung carcinoma after 8 hours; format: ADME, organism-based; settings: in vivo, iv; summary of the method: as §1
Mus musculus [7] = assay: Biodistribution of intravenously injected [131I]-labeled compound in stomach of BDF1 female mice bearing subcutaneous Lewis lung carcinoma after 4 hours; format: ADME, organism-based; settings: in vivo, iv; summary of the method: as §2
Mus musculus [8] = assay: Biodistribution of intravenously injected [131I]-labeled compound in stomach of BDF1 female mice bearing subcutaneous Lewis lung carcinoma after 24 hours; format: ADME, organism-based; settings: in vivo, iv; summary of the method: as §2
Mus musculus [9] = assay: Biodistribution of intravenously injected [131I]-labeled compound in spleen of BDF1 female mice bearing subcutaneous Lewis lung carcinoma after 1 hours; format: ADME, organism-based; settings: in vivo, iv; summary of the method: as §2
Mus musculus [10] = organism: Mus musculus; assay: Urinary iodide observed in BDF1 female mice bearing lewis lung tumor after 0-0.5 hr of injected [131I]-compound; format: functional, tissue-based; settings: Urine
Mus musculus [11] = assay: Biodistribution of intravenously injected [131I]-labeled compound in kidney of BDF1 female mice bearing subcutaneous Lewis lung carcinoma after 1 hours; format: ADME, organism-based; settings: in vivo, iv; summary of the method: as §1
Mus musculus [12] = organism: Mus musculus; assay: Urinary [131I]5-iodouracil observed in BDF1 female mice bearing lewis lung tumor after 24 hr of injected [131I]-compound; format: functional, tissue-based; settings: Urine
Mus musculus [13] = assay: Biodistribution of intravenously injected [131I]-labeled compound in bone of BDF1 female mice bearing subcutaneous Lewis lung carcinoma after 1 hours; format: ADME, organism-based, Bone element; settings: in vivo, iv; summary of the method: as §1
Mus musculus [14] = assay: Biodistribution of intravenously injected [131I]-labeled compound in blood of BDF1 female mice bearing subcutaneous Lewis lung carcinoma after 0.50 hours; format: ADME, organism-based; settings: in vivo, iv, 0.5 h; summary of the method: as §1
Mus musculus [15] = assay: Biodistribution of intravenously injected [131I]-labeled compound in bone of BDF1 female mice bearing subcutaneous Lewis lung carcinoma after 4 hours; format: ADME, organism-based, Bone element; settings: in vivo, iv; summary of the method: as §1
Mus musculus [16] = assay: Biodistribution of intravenously injected [131I]-labeled compound in stomach of BDF1 female mice bearing subcutaneous Lewis lung carcinoma after 8 hours; format: ADME, organism-based; settings: in vivo, iv; summary of the method: as §2
Mus musculus [17] = assay: Biodistribution of intravenously injected [131I]-labeled compound in heart of BDF1 female mice bearing subcutaneous Lewis lung carcinoma after 0.25 hours; format: ADME, organism-based; settings: in vivo, iv; summary of the method: as §1
Mus musculus [18] = organism: Mus musculus; assay: Urinary iodide observed in BDF1 female mice bearing lewis lung tumor after 24 hr of injected [131I]-compound; format: functional, tissue-based; settings: Urine
Mus musculus [19] = assay: Biodistribution of intravenously injected [131I]-labeled compound in skin of BDF1 female mice bearing subcutaneous Lewis lung carcinoma after 0.50 hours; format: ADME, organism-based, Zone of skin; settings: in vivo, iv, 0.5 h; summary of the method: as §2
Mus musculus [20] = assay: Biodistribution of intravenously injected [131I]-labeled compound in blood of BDF1 female mice bearing subcutaneous Lewis lung carcinoma after 8 hours; format: ADME, organism-based; settings: in vivo, iv; summary of the method: as §1
Mus musculus [21] = organism: Mus musculus; assay: Urinary [131I]- compound observed in BDF1 female mice bearing lewis lung tumor after 0-0.5 h of injected [131I]-compound; format: functional, tissue-based; settings: Urine
Mus musculus [22] = assay: Biodistribution of intravenously injected [82Br]-labeled compound in muscle of BDF1 female mice bearing subcutaneous Lewis lung carcinoma after 0.25 hours; format: ADME, organism-based, Muscle tissue; settings: in vivo, iv
Summary of the method: (§3)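 Female BDF1 mice with subcutaneous Lewis lung carcinoma given an iv injection of [82Br]-labelled nucleoside, 47-130 μg carrying 20-60 kBq 82Br. Tissues were excised, weighed wet and γ-counted. Values are percent injected dose per gram of wet tissue, mean ± standard deviation of six animals, with organ-to-tumour ratios derived.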

Mus musculus [23] = assay: Biodistribution of intravenously injected [82Br]-labeled compound in lung of BDF1 female mice bearing subcutaneous Lewis lung carcinoma after 1 hours; format: ADME, organism-based; settings: in vivo, iv; summary of the method: as §3
Mus musculus [24] = assay: Biodistribution of intravenously injected [82Br]-labeled compound in blood of BDF1 female mice bearing subcutaneous Lewis lung carcinoma after 1 hours; format: ADME, organism-based; settings: in vivo, iv
Summary of the method: (§4)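 82Br-labeled nucleoside given intravenously to female BDF1 mice bearing subcutaneous Lewis lung carcinoma, at 47-130 μg carrying 20-60 kBq. Mice sacrificed at each time point. Wet-weighed tissues γ-counted. Values are percent injected dose per gram wet tissue, mean ± SD, n = 6.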

Mus musculus [25] = assay: Biodistribution of intravenously injected [82Br]-labeled compound in stomach of BDF1 female mice bearing subcutaneous Lewis lung carcinoma after 1 hours; format: ADME, organism-based; settings: in vivo, iv
Mus musculus [26] = assay: Biodistribution of intravenously injected [82Br]-labeled compound in gut of BDF1 female mice bearing subcutaneous Lewis lung carcinoma after 2 hours; format: ADME, organism-based; settings: in vivo, iv; summary of the method: as §3
Mus musculus [27] = assay: Biodistribution of intravenously injected [82Br]-labeled compound in spleen of BDF1 female mice bearing subcutaneous Lewis lung carcinoma after 0.25 hours; format: ADME, organism-based; settings: in vivo, iv; summary of the method: as §3
Mus musculus [28] = assay: Biodistribution of intravenously injected [82Br]-labeled compound in muscle of BDF1 female mice bearing subcutaneous Lewis lung carcinoma after 4 hours; format: ADME, organism-based, Muscle tissue; settings: in vivo, iv; summary of the method: as §3
Mus musculus [29] = assay: Biodistribution of intravenously injected [82Br]-labeled compound in gut of BDF1 female mice bearing subcutaneous Lewis lung carcinoma after 24 hours; format: ADME, organism-based; settings: in vivo, iv; summary of the method: as §3
Mus musculus [30] = assay: Biodistribution of intravenously injected [82Br]-labeled compound in muscle of BDF1 female mice bearing subcutaneous Lewis lung carcinoma after 1 hours; format: ADME, organism-based, Muscle tissue; settings: in vivo, iv; summary of the method: as §3
Mus musculus [31] = assay: Biodistribution of intravenously injected [82Br]-labeled compound in lung of BDF1 female mice bearing subcutaneous Lewis lung carcinoma after 4 hours; format: ADME, organism-based; settings: in vivo, iv; summary of the method: as §3
Mus musculus [32] = assay: Biodistribution of intravenously injected [82Br]-labeled compound in heart of BDF1 female mice bearing subcutaneous Lewis lung carcinoma after 0.25 hours; format: ADME, organism-based; settings: in vivo, iv; summary of the method: as §3
Mus musculus [33] = assay: Biodistribution of intravenously injected [82Br]-labeled compound in heart of BDF1 female mice bearing subcutaneous Lewis lung carcinoma after 24 hours; format: ADME, organism-based; settings: in vivo, iv; summary of the method: as §3
Mus musculus [34] = assay: Biodistribution of intravenously injected [82Br]-labeled compound in gut of BDF1 female mice bearing subcutaneous Lewis lung carcinoma after 8 hours; format: ADME, organism-based; settings: in vivo, iv; summary of the method: as §3
Mus musculus [35] = assay: Biodistribution of intravenously injected [82Br]-labeled compound in bone of BDF1 female mice bearing subcutaneous Lewis lung carcinoma after 24 hours; format: ADME, organism-based, Bone element; settings: in vivo, iv; summary of the method: as §4
Mus musculus [36] = assay: Biodistribution of intravenously injected [82Br]-labeled compound in bone of BDF1 female mice bearing subcutaneous Lewis lung carcinoma after 2 hours; format: ADME, organism-based, Bone element; settings: in vivo, iv; summary of the method: as §4
Mus musculus [37] = assay: Biodistribution of intravenously injected [82Br]-labeled compound in bone of BDF1 female mice bearing subcutaneous Lewis lung carcinoma after 0.5 hours; format: ADME, organism-based, Bone element; settings: in vivo, iv; summary of the method: as §4
Mus musculus [38] = assay: Biodistribution of intravenously injected [82Br]-labeled compound in liver of BDF1 female mice bearing subcutaneous Lewis lung carcinoma after 0.25 hours; format: ADME, organism-based; settings: in vivo, iv; summary of the method: as §3
Mus musculus [39] = assay: Biodistribution of intravenously injected [82Br]-labeled compound in heart of BDF1 female mice bearing subcutaneous Lewis lung carcinoma after 1 hours; format: ADME, organism-based; settings: in vivo, iv; summary of the method: as §3

O=c1[nH]c(=O)n([C@@H]2O[C@H](CO)[C@@H](O)[C@H]2F)cc1I
Injected dose/g (Mus musculus [1]): 6.4%
Radioactive constituents (Mus musculus [2]): 0%
Radioactive constituents (Mus musculus [3]): 2.6%
Injected dose/g (Mus musculus [4]): 1.8%
Injected dose/g (Mus musculus [5]): 7%
Injected dose/g (Mus musculus [6]): 4.1%
Injected dose/g (Mus musculus [7]): 5.7%
Injected dose/g (Mus musculus [8]): 0.21%
Injected dose/g (Mus musculus [9]): 2.5%
Radioactive constituents (Mus musculus [10]): 4.7%
Injected dose/g (Mus musculus [11]): 12%
Radioactive constituents (Mus musculus [12]): 0%
Injected dose/g (Mus musculus [13]): 1.5%
Injected dose/g (Mus musculus [14]): 16%
Injected dose/g (Mus musculus [15]): 1.3%
Injected dose/g (Mus musculus [16]): 5.3%
Injected dose/g (Mus musculus [17]): 7%
Radioactive constituents (Mus musculus [18]): 62.6%
Injected dose/g (Mus musculus [19]): 3.8%
Injected dose/g (Mus musculus [20]): 4.1%
Radioactive constituents (Mus musculus [21]): 90.8%

O=c1[nH]c(=O)n([C@H]2O[C@@H](CO)[C@H](O)[C@H]2F)cc1Br
Injected dose/g (Mus musculus [22]): 0.89%
Injected dose/g (Mus musculus [23]): 0.52%
Injected dose/g (Mus musculus [24]): 0.78%
Injected dose/g (Mus musculus [25]): 0.5%
Injected dose/g (Mus musculus [26]): 0.41%
Injected dose/g (Mus musculus [27]): 1.06%
Injected dose/g (Mus musculus [28]): 0.12%
Injected dose/g (Mus musculus [29]): 0.22%
Injected dose/g (Mus musculus [30]): 0.21%
Injected dose/g (Mus musculus [31]): 0.38%
Injected dose/g (Mus musculus [32]): 1.61%
Injected dose/g (Mus musculus [33]): 0.48%
Injected dose/g (Mus musculus [34]): 0.33%
Injected dose/g (Mus musculus [35]): 0.14%
Injected dose/g (Mus musculus [36]): 0.26%
Injected dose/g (Mus musculus [37]): 0.3%
Injected dose/g (Mus musculus [38]): 1.45%
Injected dose/g (Mus musculus [39]): 0.44%
